These results are taken from the EternaBench riboswitch data.

The data set has as its system MS2 coat protein. The data set can be described thus: apparent Kd, MS2 coat protein; higher = weaker binding; RNA-MaP array. The essentials:
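The designed RNAs, transcribed from sequenced DNA templates on an Illumina sequencing chip, were incubated with fluorescently labeled MS2 coat protein at room temperature. Protein ranged from 1.5 nM to 3 μM, with 0.8–1.5 h incubation at the lowest and 10–20 min at the highest concentrations, in Tris-HCl pH 7.5 buffer with KCl, MgCl2, BSA, DTT, tRNA and Tween20, with or without input ligand. The median of per-cluster binding-curve fits gives the apparent Kd, and designs measured on fewer than 10 clusters were excluded.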

[1] abbreviates: designed as: OFF switch for flavin mononucleotide, no ligand.
Setting [2] is: ligand present: flavin mononucleotide, designed as: OFF switch for flavin mononucleotide.
Setting [3] is: designed as: ON switch for flavin mononucleotide, no ligand.
The mark [4] stands for this setting: ligand present: flavin mononucleotide, designed as: ON switch for flavin mononucleotide.
Setting [5] is: designed as: ON switch for theophylline, no ligand.
[6] abbreviates: ligand present: theophylline, designed as: ON switch for theophylline.

A word on the apparent Kd: it is a dissociation constant that holds for the conditions of the assay. “GGGACCGCAGCGUCAUACAUGAGGAUCACCCAUGUUUUACUAAGAAGGAUUAGGAAAGUAAGCUAAUAGGAUAUUACAAGGACA”: the “apparent Kd” value by setting is: under setting [1], 22.4 nM; under setting [2], 15.6 nM.
As for “UCGUAGAUAGUAGGAUAUAAGGCCCUAGAGCAUUUAGAAGGACUUUUGAGACUAACAUGAGGAUCACCCAUGUUUCGCACAUGG”, the “apparent Kd” value reads like this: under setting [3], 297 nM; under setting [4], 171 nM.
Consider “CCAACAACGGAGAAGGCGUGACUGGUUUCACAGACAGUGUGGCACAUGAGGAUCACCCAUGUGAACGAGGAUAUCCGUGUGCGA”, for which the “apparent Kd” value runs as follows: under setting [3], 11.6 nM; under setting [4], 7.4 nM.
On to “UCGGACCGAGGAUAUACAGUUCGUGAAGGUAAGAUACACAGACAUGAGGAUCACCCAUGUAGAAGGCGGAGUCC”, for which the “apparent Kd” value runs as follows: under setting [1], 12.1 nM; under setting [2], 15.6 nM.
For “UCAGAAAGAUAGGACCUACAUGAGGAUCACCCAUGUUGCUGUAGAAGGUGCCGUGCCAUCGUGAGCAAGGAUAUACCGAUAUGG” the same measures were 22.6 nM and 15.8 nM.
Turning to “UUAACAUGAGGAUCACCCAUGUGAAGCCGGCGAUGAAUAGUACAGGAUAUCGAAUACCGCCUAGACGAGAAGGGUAUCAAUCGG”, the “apparent Kd” value under setting [3] was 14.2 nM and the “apparent Kd” value under setting [4] was determined as 12.7 nM.
Regarding “AGCCCUCAAUCAGGAUAUGUGUGCAUCUAUUGACUUCUAACUAGACAUGAGGAUCACCCAUGUGAACAGAAGGGAUUGUAAUCA”, the “apparent Kd” value reads like this: under setting [1], 19.9 nM; under setting [2], 19.6 nM.
On to “CGUUCCAGGGAGAAGGGCUACAAGAUCUUUCCAGCAGGAUAUCCCAACAUGAGGAUCACCCAUGUAGUCGUGUUAUUGGCUAUA”, for which the “apparent Kd” value runs as follows: under setting [3], 243 nM; under setting [4], 86.4 nM.
Consider “UGACCAUGCGAGAAGGCGUACAUGAGGAUCACCCAUGUUCGUAGAACAAUCGGGUAAGCAUGGCACGAGGAUAUCGCCAAUGCC”, for which the “apparent Kd” value by setting is: under setting [1], 23.1 nM; under setting [2], 93.6 nM.
Take “UCACAGUCCCAGAAGGCCUUGUCAGAUUCAUAAGGAGGAUAUGGAUUACAUGAGGAUCACCCAUGUGAAUACUUACAGAGCAAC”: the “apparent Kd” value runs as follows: under setting [3], 79.3 nM; under setting [4], 15.4 nM.
“UCCACACGUCAGAAGGAUGUAUCUACAAUUUUCAUAGGAUAUGACCAUGGAGAUGAUUCCACAUGAGGAUCACCCAUGUCUGCU”: the “apparent Kd” value reads like this: under setting [1], 288 nM; under setting [2], 239 nM.
For the sequence “UGCAAAUGAUGAGAUACCAGUUCAGUUAAAUACAUGAGGAUCACCCAUGUCAGGGAACUCAACCCUUGGCAGCUCGAUGCACUCA”, the “apparent Kd” value is, setting by setting: under setting [5], 56.2 nM; under setting [6], 14.9 nM.
For “AUGCAACAUGAGGAUCACCCAUGUGGUGAUACCAGUCGACAAGUAGACCCUUGGCAGCACAGCCGAUAUCGAGAGAGAUUUUUGG” the same measures were 487 nM and 650 nM.
In the case of “AAUGUAUGUUAGGAUAUGGCCACGGCGAGGGACCCAGAAGGAACCACAUGAGGAUCACCCAUGUAAAAUAUGGA”, the “apparent Kd” value is, setting by setting: under setting [1], 20.3 nM; under setting [2], 16.4 nM.
As to “AUAUAGGUAGGAUAUACAAUGAAUGGGCACCGUAAAACCAUACAUGAGGAUCACCCAUGUAGAAGGACCGGAAG”, the “apparent Kd” value amounted to 7.86 nM under setting [1] and 12.5 nM under setting [2].
For the sequence “GUGCGCGUAAAAGGAUAUUCGGAUGAUAGAACUCGAAACUACAUGAGGAUCACCCAUGUCAAGAAGAAGAAGGUUUGGCGAAAU”, the “apparent Kd” value came out at 57.1 nM under setting [1] and 31.7 nM under setting [2].
As for “UAACUGGACCAGAAGGGAGCGCGUCGCGCAUCAACAUACAUGAGGAUCACCCAUGUUCGAGAGUCUCAGGAUAUGGCCGGUAUA”, the “apparent Kd” value under setting [3] is 9.92 nM and the “apparent Kd” value under setting [4] was 7.91 nM.
For “AUCUAACAUGAGGAUCACCCAUGUCAGGAUAUUGCAGCCGUAGUAGGUCUAGUUUGUGCAAGAAGGGACAUCUC”, the “apparent Kd” value runs as follows: under setting [1], 9.55 nM; under setting [2], 22.5 nM.
Regarding “ACGAAUCCCGUUCCGUGAGGACAUGAGGAUCACCCAUGUUGCAGAAGGGCCGAGCGGAUGGCGAGGCAGGAUAUGCCACAGAUC”, the “apparent Kd” value is 27.6 nM under setting [1] and 105 nM under setting [2].
For “AACCUACAUGAGGAUCACCCAUGUGAGGAUAUUGCGGUUCUUAGCAUGAGAACCAUACCAAGAAGGCACAGGGC” the same measures were 7.53 nM and 23.2 nM.
For the sequence “UAGGAUCAAGUAGGAUAUGUAGAACGGCUUUGUACAGAAGGACUAGUACAUGAGGAUCACCCAUGUUAGGGUACCUCUAAGGCA”, the “apparent Kd” value under setting [2] worked out at 198 nM.
Consider “UUAUAAGCACCUGAUACCAGUAUGAACCCGUACAUGAGGAUCACCCAUGUUAAUUUCUAUUACCCUUGGCAGCAGCCUUUUUCCU”, for which the “apparent Kd” value under setting [5] amounted to 19.4 nM and the “apparent Kd” value under setting [6] came out at 17.6 nM.
Take “UGACCGUUAAUAGGAUAUGUUCUCUUCCACAUGAGGAUCACCCAUGUAAACUAUUGUGAAACUGGACAGAAGGAUUAAACAUUG”: the “apparent Kd” value stood at 17.1 nM under setting [1] and 14.1 nM under setting [2].
As for “CUAACUCGUGUUAGGAUAUGGUAAGGGCUAGCCACCCAGAAGGAACAUGAGGAUCACCCAUGUCGACAGUCCCG”, the “apparent Kd” value is, setting by setting: under setting [1], 17.8 nM; under setting [2], 49.1 nM.
For “CUCCCUCAGUCAGGAUAUGUGUCUUCCCAACAGGACAUGAGGAUCACCCAUGUCGCAAGCAUGGGACAGAAGGGACAUGGAGCC” the same measures were 23.8 nM and 19.6 nM.
As to “UAUAUGAAGGGAGGAUAUGACCGAGAGUAAAUGUCAGAAGGCCCGUUUCUUCACCAACGUCCGGUACAUGAGGAUCACCCAUGU”, the “apparent Kd” value is, setting by setting: under setting [3], 11.3 nM; under setting [4], 8.86 nM.
With “AACAAGGAAGGAUAUACAUGAGGAUCACCCAUGUCACUAGGGCCUCCCGCUUCGCUGUGUAGAAGGACCAUGAA”, the “apparent Kd” value was 9.74 nM under setting [1] and 8.89 nM under setting [2].
With “AAACGCUAUGCGGCCGCCACUAAGGUUGGCGUCUAUGUCGUUUAAGACAUGAGGAUCACCCAUGUUAGGACCGGGCAUGUCCGCG”, the “apparent Kd” value (designed as: OFF switch for tryptophan, no ligand) was found to be 21.2 nM and the “apparent Kd” value (ligand present: tryptophan, designed as: OFF switch for tryptophan) amounted to 21.1 nM.
On to “ACGUAGGGCUAGAAGGCUCUAACAAGGUGCCCAUAAAAUAACAUGAGGAUCACCCAUGUUAGUAGAGAGGAUAUAGACUCAUGU”, for which the “apparent Kd” value was found to be 18.4 nM under setting [1] and 19.3 nM under setting [2].
The corresponding values for “ACCGGAAAAGGAUAUCGAAUUAGCAACAUGAGGAUCACCCAUGUCUGUCGCUCGUGUAUUCGAGAAGGUUUCGCCC” are 4.96 nM and 5.34 nM.
As for “CCGAACAUGAGGAUCACCCAUGUAUCCGAGCGAGGACCGGUACGGCCGCCACUCGAACUGCACCGGAAAAGGGAAACACCGAUCC”, the “apparent Kd” value was 56.2 nM (designed as: ON switch for tryptophan, no ligand) and 61.8 nM (ligand present: tryptophan, designed as: ON switch for tryptophan).
With “UAUUAACAAGGAUAUACAUGAGGAUCACCCAUGUGAAACUAUUUUAUAAUAACAACAAGUAGAAGGAGUUAAAA”, the “apparent Kd” value is, setting by setting: under setting [1], 13.2 nM; under setting [2], 10.8 nM.
As for “AAAACAUGAGGAUCACCCAUGUCCAAAUAAAUACACGGAACUAGAAGGGAAAAUCGAAAUUAAUAUCAGGAUAUAGGCAAAGCA”, the “apparent Kd” value runs as follows: under setting [3], 53 nM; under setting [4], 42.2 nM.
As to “AGUGGGUGUUAUGAUACCAGCGUAAUACACAACAUGAGGAUCACCCAUGUGGAGCCUCGCCGCCCUUGGCAGCAUUGGGCCCGCA”, the “apparent Kd” value reads like this: under setting [5], 212 nM; under setting [6], 344 nM.
Regarding “GACCAACAUGAGGAUCACCCAUGUCGAGUUGGAAGUUUUACGAGAAGGAUCCUCCUGCCGAGCGGAUAGGAUAUCGAAACGGAC”, the “apparent Kd” value by setting is: under setting [1], 11.5 nM; under setting [2], 8.93 nM.
Regarding “GUCGAAUCCUGAGGAUAUUCAGUGAUGGCUCAGACAUGAGGAUCACCCAUGUUACUCAGUGAGCGGAAGAAGGCAGCCUUCGGG”, the “apparent Kd” value reads like this: under setting [3], 163 nM; under setting [4], 131 nM.
The corresponding values for “CCCAAAGACACAUGAGGAUCACCCAUGUUCCGCAAACAAUUGGAGGAUAUGAAGGAACGCAGCAAACAGAAGGCCAUAAAUAGC” are 16.8 nM and 9.67 nM.
Regarding “CGAUAUGAGGUCGAUACCAGCAGCUUCAAGCACAUGAGGAUCACCCAUGUCCAUUUUACUUGCCCUUGGCAGCGACUUUGGAAAC”, the “apparent Kd” value is 39.4 nM under setting [5] and 13.8 nM under setting [6].
Consider “AGAUAAUCUUGGGAUUUCGUACAUGAGGAUCACCCAUGUCCAGAGGAUAUGCAUAGACAGGCAUCGCAGAAGGCUGGUGAACAG”, for which the “apparent Kd” value is, setting by setting: under setting [3], 35.4 nM; under setting [4], 27.6 nM.
Turning to “CGCGUGUUCGAGGAUAUGGAACUGAUAUUAGACCCAGAAGGCGAGACAUGAGGAUCACCCAUGUGAGGACUAAC”, the “apparent Kd” value was found to be 18.6 nM under setting [1] and 53.8 nM under setting [2].
As for “AUAUUUUCAGGAUAUCAACUUCACUACAUGAGGAUCACCCAUGUCCUCUAUUGUUUACUGUGAGAAGGGAAAGAGA”, the “apparent Kd” value is, setting by setting: under setting [1], 1010 nM; under setting [2], 507 nM.
In the case of “UAAAUCGAAGGAUAUACAUGUACAAGUAUCCGUCAAAGAGCACAUGAGGAUCACCCAUGUAGAAGGUCGACUAA”, the “apparent Kd” value amounted to 19.2 nM under setting [1] and 57.6 nM under setting [2].
On to “CAGGCUUUCAAGAAGGACCUGGUAACAUCAGUGGUAGGAUAUUGGUUAAGCUUGGCUUGACAUGAGGAUCACCCAUGUGGCGUA”, for which the “apparent Kd” value reads like this: under setting [3], 47.4 nM; under setting [4], 11.4 nM.
For “AAAUUACGUAAGAAGGCCAUAGGAACUGAAGCAAGCUCGACGACACAUGAGGAUCACCCAUGUCUGGAGGAUAUUAUGAUAUCU”, the “apparent Kd” value under setting [3] amounted to 10.3 nM and the “apparent Kd” value under setting [4] was 9.64 nM.
As to “UGCGUGGGAAAGAAGGCGUCCGAAUUGUGGCCACGAGGAUAUUUCCGGCGCACAUGAGGAUCACCCAUGUUCAGCUGGUAGCGU”, the “apparent Kd” value under setting [3] amounted to 32.5 nM and the “apparent Kd” value under setting [4] came to 22.1 nM.
For the sequence “GACAGUUUAUAGGAUAUCGACUCGACUGGGCAUCGAGAAGGAUAAACAUGAGGAUCACCCAUGUGUGGUAGGAA”, the “apparent Kd” value is, setting by setting: under setting [1], 39.2 nM; under setting [2], 125 nM.
Consider “GAAUUAUGACGUGAUACCAGUGGUCAAUACUGGGAACUUAACAUGAGGAUCACCCAUGUCCACCCUUGGCAGCACGCUGACAAUC”, for which the “apparent Kd” value reads like this: (designed as: OFF switch for theophylline, no ligand) 94 nM; (ligand present: theophylline, designed as: OFF switch for theophylline) 236 nM.
